The source made the active and inactive calls. The calls are words filed in the database; no cut-off is given here.
What was measured:
[1] = Stability in aqueous solution assessed as half life; type: physicochemical
Outline: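 Compound at final 10 µM in 0.01 M sodium phosphate buffer pH 7.4/MeCN (4:1). Decomposition followed by reversed-phase RP-18 HPLC with UV detection, eluting with MeCN–H2O or MeOH–H2O; half-life taken from the decomposition rate.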

[2] = test system: Salmonella enterica subsp. enterica; experiment: Mutagenic activity in Salmonella typhimurium TA100 assessed as crosslinking-associated increase in number of revertants after 2 days by Ames test; type: toxicity, organism-based; conditions: salmonella enterica subsp. enterica serovar typhimurium, 48 h
[3] = test system: Nucleic Acid; experiment: Induction of […] DNA interstrand crosslinking activity at > 100 uM after 6 hrs by agarose gel electrophoresis; type: nucleic-acid assay
Outline: (§1)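 Linearized pBluescript plasmid DNA (460 ng) exposed to compound in DMSO at 37 °C for 6 h. DNA recovered by EtOH precipitation and lyophilized, then taken up in 1 mM EDTA in 30% aqueous DMSO. Heat-denatured at 95 °C for 5 min and ice-quenched. Run on 1% agarose gel and stained with ethidium bromide.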

[4] = test system: Salmonella enterica subsp. enterica; experiment: Mutagenic activity in Salmonella typhimurium TA92 assessed as crosslinking-associated increase in number of revertants after 2 days by Ames test; type: toxicity, organism-based; conditions: salmonella enterica subsp. enterica serovar typhimurium, 48 h
Outline: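 TA92 grown 15.5 h at 37 °C in nutrient broth/NaCl. Culture (0.1 mL) mixed with DMSO-diluted compound (50 µL) in 0.1 M sodium phosphate pH 7.4 and preincubated 20 min at 37 °C. Mixed into 0.6% soft agar and overlaid on minimal agar. Revertant colonies counted manually after 2 days at 37 °C; mean of six plates.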

[5] = test system: CCRF-HSB-2; experiment: Antiproliferative activity against human CCRF-HSB2 cells after 24 hrs by trypan blue exclusion assay; type: functional, cell-based; conditions: CCRF-HSB-2, 24 h
Outline: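 CCRF-HSB-2 cells in RPMI1640 with 10% fetal calf serum, 37 °C, 5% CO2, seeded at 3 × 10^5 cell/mL in 3 mL per well. Pre-incubated 24 h, then given compound as DMSO solution (3 µL per well) for 24 h. Trypan blue-excluding cells counted.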

[6] = test system: Nucleic Acid; experiment: Induction of […] DNA interstrand crosslinking activity at 10 uM after 6 hrs by agarose gel electrophoresis; type: nucleic-acid assay; outline: as §1
[7] = test system: Nucleic Acid; experiment: Induction of […] DNA interstrand crosslinking activity at 1 uM after 6 hrs by agarose gel electrophoresis; type: nucleic-acid assay; outline: as §1

SMILES | half-life [1] [h] | Activity [2] | Activity [4] | also measured
BrCc1ccc2nc(CBr)ccc2c1 | 12.8 |  |  | 
ClCc1ccc2cc(CCl)ccc2c1 | 0.95 |  |  | 
BrCc1ccc(CBr)c2ncccc12 | 10.5 |  |  | 
ClCc1ccc(CCl)c2ccccc12 | 5.5 |  |  | 
BrCc1ccc2cc(CBr)ccc2c1 | < 0.167 | Active | Active | Activity [3]: inactive; IC50 [5]: 4 µM
BrCc1ccc(CBr)c2ccccc12 | 0.567 | Active | Active | Activity [6]: Active; Activity [7]: Active

Reference: ChEMBL document CHEMBL1151903, “Unique behavior of 2,6-bis(bromomethyl)naphthalene as a highly active organic DNA crosslinking molecule” (Bioorg Med Chem, 2009)
